Experimental data reported in paper PMC5845419 (RMD Open, 2018).
Entries after “also recorded” stand apart in the source; their conditions may differ. Read-outs that look alike come from different tables or passages of the source.

What was measured:
[1] = test system: serum urate (sUA); assay: Serum urate; format: in vivo, human; conditions: 7 days, adults with gout
In short: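 Adults with gout, 7-day periods; second dose of twice-daily regimen given after evening meal ~10 hours after first. Serum sampled at preset intervals on baseline (day −1) and days 7–35; non-ULT subjects started colchicine ~day −7. Emax as maximum per cent sUA change from baseline; mixed-effects model (sequence, treatment fixed; subject random; baseline covariate) giving least-squares means.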

[2] = format: in vivo, human
In short: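 Adults with gout, open-label, randomised by incomplete block design; 7-day treatment periods, oral dosing ~30 min after standardised breakfast. Serial plasma samples on days 7–35 and timed total-catch urine (1-hour rising to 2- or 10-hour intervals) with scheduled water intake. Plasma by protein precipitation, urine diluted with water; LC-MS/MS. Mixed-effects model (treatment fixed, subject random); geometric means.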

[3] = Safety and tolerability, phase IIa study in adults with gout; format: in vivo, human; conditions: all dose combinations of verinurad (2.5–20 mg) and allopurinol 300 mg once daily
[4] = single oral 10 mg dose, healthy volunteers; cited from earlier work
[5] = verinurad 2.5 mg + allopurinol 300 mg once daily
[6] = verinurad 20 mg + allopurinol 300 mg once daily
[7] = allopurinol 600 mg once daily vs 300 mg twice daily

CC(C)(Sc1ccncc1-c1ccc(C#N)c2ccccc12)C(=O)O [verinurad]
least-squares mean Emax (maximum per cent decrease in sUA from baseline) [1, 5]: 47% | least-squares mean Emax (maximum per cent decrease in sUA from baseline) ([1]; verinurad 5 mg + allopurinol 300 mg once daily): 59% | least-squares mean Emax (maximum per cent decrease in sUA from baseline) ([1]; verinurad 7.5 mg + allopurinol 300 mg once daily): 60% | least-squares mean Emax (maximum per cent decrease in sUA from baseline) ([1]; verinurad 10 mg + allopurinol 300 mg once daily): 67% | least-squares mean Emax (maximum per cent decrease in sUA from baseline) ([1]; verinurad 15 mg + allopurinol 300 mg once daily): 68% | least-squares mean Emax (maximum per cent decrease in sUA from baseline) [1, 6]: 74% | Tmax ([2]; human, plasma, oral, median Tmax, range across verinurad doses 2.5–20 mg in combination with allopurinol 300 mg once daily): 3 to 3.97 h | Ae0–24 (amount excreted in urine) [2, 5]: 17.8 µg | Ae0–24 (amount excreted in urine) [2, 6]: 165 µg | effect of verinurad on plasma PK of allopurinol ([2]; verinurad 2.5–20 mg + allopurinol 300 mg once daily): no effect; also recorded: did not affect | tolerability [3]: generally well tolerated | tolerability ([3]; listed as Verinurad): well tolerated | fraction of dose absorbed [4]: ~ 64% | median time to maximum observed plasma concentration (Tmax) [4]: 0.5 h | terminal half-life [4]: 15 h

O=c1[nH]c(=O)c2c[nH]nc2[nH]1 [oxypurinol]
least-squares geometric mean ratio (90% CI), oxypurinol Cmax [2, 7]: 122 (103 to 146)

Oc1ncnc2[nH]ncc12 [allopurinol, reference compound]
least-squares mean Emax (maximum per cent decrease in sUA from baseline) ([1]; allopurinol 300 mg once daily alone): 40% | least-squares mean Emax (maximum per cent decrease in sUA from baseline) ([1]; allopurinol 300 mg twice daily alone): 54% | least-squares mean Emax (maximum per cent decrease in sUA from baseline) ([1]; allopurinol 600 mg once daily alone): 54% | least-squares geometric mean ratio (90% CI), allopurinol Cmax [2, 7]: 204 (162 to 257) | change of allopurinol Ae0–24 and CLR0–24 by verinurad ([2]; verinurad at any dose (2.5–20 mg) + allopurinol 300 mg once daily): generally unchanged
